Measured values published in PMC4064470 (Journal of medicinal chemistry, 2013).

Legend:
recombinant human VAP-1 = target: T1, recombinant human VAP-1 (Homo sapiens, UniProt Q16853); experiment: In vitro inhibition of recombinant human VAP-1 activity; assay type: biochemical; conditions: control compound
T1 sequence (Q16853 1-763): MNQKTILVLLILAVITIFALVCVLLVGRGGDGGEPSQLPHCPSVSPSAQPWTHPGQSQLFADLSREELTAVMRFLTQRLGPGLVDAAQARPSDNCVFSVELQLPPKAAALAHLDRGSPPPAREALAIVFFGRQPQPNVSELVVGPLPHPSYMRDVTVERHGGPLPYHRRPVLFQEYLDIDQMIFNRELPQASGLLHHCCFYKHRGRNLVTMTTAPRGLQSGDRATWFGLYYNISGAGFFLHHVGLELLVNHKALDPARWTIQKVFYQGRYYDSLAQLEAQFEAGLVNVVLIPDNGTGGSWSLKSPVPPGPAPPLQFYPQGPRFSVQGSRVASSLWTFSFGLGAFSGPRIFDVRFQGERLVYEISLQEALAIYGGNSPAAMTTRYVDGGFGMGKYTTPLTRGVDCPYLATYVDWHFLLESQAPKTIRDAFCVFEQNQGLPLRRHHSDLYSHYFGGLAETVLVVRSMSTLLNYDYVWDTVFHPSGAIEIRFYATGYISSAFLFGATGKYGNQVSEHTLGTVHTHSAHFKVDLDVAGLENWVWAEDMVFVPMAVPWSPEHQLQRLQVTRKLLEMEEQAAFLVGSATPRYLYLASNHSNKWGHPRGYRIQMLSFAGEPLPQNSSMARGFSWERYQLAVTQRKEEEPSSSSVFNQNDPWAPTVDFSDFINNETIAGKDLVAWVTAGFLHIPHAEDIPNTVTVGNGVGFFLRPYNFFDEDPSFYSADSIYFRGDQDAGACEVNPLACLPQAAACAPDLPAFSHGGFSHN
Method in brief: (§1)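 Enzyme source was lysate of CHO cells stably transfected with VAP-1 (native CHO has negligible activity), dosed to give 0.6 A490/h. Test compound (1 nM–50 μM) was preincubated 30 min at 37 °C with 0.2 M potassium phosphate pH 7.6, 1 mM 2,4-dichlorophenol, 500 μM 4-aminoantipyrine and 4 U/ml HRP. Then 1 mM benzylamine (final) was added for 1 h at 37 °C and A490 read. Percent inhibition was background-corrected and IC50 fitted, from two to six experiments.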

recombinant mouse VAP-1 = target: T2, recombinant mouse VAP-1 (Mus musculus, UniProt O70423); experiment: In vitro inhibition of recombinant mouse VAP-1 activity; assay type: biochemical; conditions: control compound; mouse VAP-1 in Figure 1
T2 sequence (O70423 1-765): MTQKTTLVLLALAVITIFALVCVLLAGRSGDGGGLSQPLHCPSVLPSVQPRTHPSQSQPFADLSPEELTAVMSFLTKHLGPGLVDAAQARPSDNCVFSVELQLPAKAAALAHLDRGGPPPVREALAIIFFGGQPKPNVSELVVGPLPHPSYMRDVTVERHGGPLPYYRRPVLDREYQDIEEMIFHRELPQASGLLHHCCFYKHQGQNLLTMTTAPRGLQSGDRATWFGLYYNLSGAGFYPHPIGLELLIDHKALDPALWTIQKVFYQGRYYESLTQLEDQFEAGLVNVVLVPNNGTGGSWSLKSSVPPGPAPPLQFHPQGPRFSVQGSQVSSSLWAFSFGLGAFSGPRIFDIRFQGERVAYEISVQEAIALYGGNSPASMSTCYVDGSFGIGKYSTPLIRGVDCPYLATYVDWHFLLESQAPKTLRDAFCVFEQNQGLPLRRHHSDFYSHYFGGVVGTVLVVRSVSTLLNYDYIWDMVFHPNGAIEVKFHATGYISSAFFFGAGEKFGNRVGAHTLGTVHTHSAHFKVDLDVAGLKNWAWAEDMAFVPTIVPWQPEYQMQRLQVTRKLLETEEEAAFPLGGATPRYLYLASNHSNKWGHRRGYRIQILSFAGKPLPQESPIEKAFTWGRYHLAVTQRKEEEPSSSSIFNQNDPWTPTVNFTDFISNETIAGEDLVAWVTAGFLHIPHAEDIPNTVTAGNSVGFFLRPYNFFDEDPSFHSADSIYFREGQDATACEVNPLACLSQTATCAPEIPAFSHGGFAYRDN
Method in brief: as §1

Question: Which results are given for `CN(N)[C@H](c1ccccc1)[C@@H](O)c1ccccc1.O=C(O)C(O)C(O)C(=O)O` [Compound 11d, (1S,2R)-2-(1-methylhydrazino)-1,2-diphenylethanol (S,S)-tartrate salt]?
Answer: inhibition of human VAP-1 (in words) (recombinant human VAP-1): inhibits; inhibition of rodent VAP-1 (in words) (recombinant mouse VAP-1): inhibits
